Data set [1] concerns Mus musculus. The data set can be described thus: Neurotoxicity in albino Carworth Farms No.1 mouse assessed as motor impairment at 30 mg/kg, ip after 0.5 hrs by rotarod test. The following applies: in vivo. On the set-up: dose 30 mg/kg, route intraperitoneal. It is filed as toxicity, organism-based. The method, boiled down:
(§1)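 Rotorod neurotoxicity in mice at 6 r.p.m. Compound given i.p. (30, 100, 300 mg/kg) in 0.5% methylcellulose; tested at 30 min and 4 h. Impairment is inability to keep equilibrium on the rod for a given time; scored as impaired/tested.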
(In the rotarod test animals must keep their balance on a rotating rod.)

Data set [2] concerns Mus musculus. In words: Neurotoxicity in albino Carworth Farms No.1 mouse assessed as motor impairment at 100 mg/kg, ip after 0.5 hrs by rotarod test. On the set-up: dose 100 mg/kg, route intraperitoneal. Particulars: in vivo. It is filed as toxicity, organism-based. The method, boiled down:
as §1

In data set [3] the test system is Mus musculus. In words: Neurotoxicity in albino Carworth Farms No.1 mouse assessed as motor impairment at 300 mg/kg, ip after 0.5 hrs by rotarod test. The arrangement: dose 300 mg/kg, route intraperitoneal. It is filed as toxicity, organism-based. The following applies: in vivo. The method, boiled down:
as §1

Data set [4] concerns Mus musculus. The data set can be described thus: Anticonvulsant activity in albino Carworth Farms No.1 mouse assessed as protection against subcutaneous metrazol-induced seizure at 30 mg/kg, ip after 0.5 hrs. Type of data set: functional, organism-based. On the set-up: dose 30 mg/kg. The method, boiled down:
(§2)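 Mouse scMET test. Compound given i.p. (30, 100 or 300 mg/kg) in 0.5% methylcellulose. Pentylenetetrazole 85 mg/kg (CD97) given s.c. at 0.5 or 4 h, then mice observed for 30 min. Protection is absence of clonic spasms; scored as protected/tested.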

The subject of data set [5] is Mus musculus. In words: Anticonvulsant activity in albino Carworth Farms No.1 mouse assessed as protection against subcutaneous metrazol-induced seizure at 30 mg/kg, ip after 4 hrs. It is filed as functional, organism-based. The arrangement: dose 30 mg/kg. The method, boiled down:
as §2

Data set [6] relates to Mus musculus. The data set can be described thus: Anticonvulsant activity in albino Carworth Farms No.1 mouse assessed as protection against subcutaneous metrazol-induced seizure at 100 mg/kg, ip after 0.5 hrs. The arrangement: dose 100 mg/kg. Type of data set: functional, organism-based. The method, boiled down:
as §2

Data set [7] concerns Mus musculus. In words: Anticonvulsant activity in albino Carworth Farms No.1 mouse assessed as protection against subcutaneous metrazol-induced seizure at 100 mg/kg, ip after 4 hrs. Type of data set: functional, organism-based. The arrangement: dose 100 mg/kg. The method, boiled down:
as §2

The test system of data set [8] is Mus musculus. In words: Anticonvulsant activity in albino Carworth Farms No.1 mouse assessed as protection against subcutaneous metrazol-induced seizure at 300 mg/kg, ip after 0.5 hrs. Type of data set: functional, organism-based. On the set-up: dose 300 mg/kg. The method, boiled down:
as §2

Data set [9] concerns Mus musculus. The data set can be described thus: Anticonvulsant activity in albino Carworth Farms No.1 mouse assessed as protection against subcutaneous metrazol-induced seizure at 300 mg/kg, ip after 4 hrs. It is filed as functional, organism-based. The arrangement: dose 300 mg/kg. The method, boiled down:
as §2

The test system of data set [10] is Mus musculus. The data set can be described thus: Anticonvulsant activity in albino Carworth Farms No.1 mouse assessed as protection against maximal electroshock-induced seizure at 30 mg/kg, ip after 0.5 hrs. It is filed as functional, organism-based. On the set-up: dose 30 mg/kg. The method, boiled down: (§3)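 Mouse MES test with compound given i.p. (30, 100 or 300 mg/kg) in 0.5% methylcellulose; tested at 0.5 and 4 h. Corneal stimulus of 50 mA at 60 Hz for 0.2 s, electrodes primed with 0.5% butacaine in 0.9% NaCl. Protection is abolition of hindlimb tonic extension; scored as protected/tested.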
For orientation: In the maximal electroshock model the usual endpoint is tonic extension of the hind limbs.

Data set [11] concerns Mus musculus. In words: Anticonvulsant activity in albino Carworth Farms No.1 mouse assessed as protection against maximal electroshock-induced seizure at 30 mg/kg, ip after 4 hrs. It is filed as functional, organism-based. The arrangement: dose 30 mg/kg. The method, boiled down:
as §3

Data set [12] concerns Mus musculus. In words: Anticonvulsant activity in albino Carworth Farms No.1 mouse assessed as protection against maximal electroshock-induced seizure at 100 mg/kg, ip after 0.5 hrs. It is filed as functional, organism-based. On the set-up: dose 100 mg/kg. The method, boiled down: as §3
For data set [13], the system named is Mus musculus. The data set can be described thus: Anticonvulsant activity in albino Carworth Farms No.1 mouse assessed as protection against maximal electroshock-induced seizure at 100 mg/kg, ip after 4 hrs. Type of data set: functional, organism-based. The arrangement: dose 100 mg/kg. The method, boiled down: as §3
Data set [14] relates to Mus musculus. The data set can be described thus: Anticonvulsant activity in albino Carworth Farms No.1 mouse assessed as protection against maximal electroshock-induced seizure at 300 mg/kg, ip after 0.5 hrs. Type of data set: functional, organism-based. The arrangement: dose 300 mg/kg. The method, boiled down: as §3
Data set [15] concerns Mus musculus. In words: Anticonvulsant activity in albino Carworth Farms No.1 mouse assessed as protection against maximal electroshock-induced seizure at 300 mg/kg, ip after 4 hrs. Type of data set: functional, organism-based. On the set-up: dose 300 mg/kg. The method, boiled down: as §3
Data set [16] deals with Mus musculus. In words: Neurotoxicity in albino Carworth Farms No.1 mouse assessed as motor impairment at 30 mg/kg, ip after 4 hrs by rotarod test. On the set-up: dose 30 mg/kg, route intraperitoneal. Particulars: in vivo. Type of data set: toxicity, organism-based. The method, boiled down:
as §1

Data set [17] deals with Mus musculus. In words: Neurotoxicity in albino Carworth Farms No.1 mouse assessed as motor impairment at 300 mg/kg, ip after 4 hrs by rotarod test. Type of data set: toxicity, organism-based. Particulars: in vivo. The arrangement: dose 300 mg/kg, route intraperitoneal. The method, boiled down:
as §1

Data set [18] deals with Mus musculus. In words: Anticonvulsant activity in ip dosed albino Carworth Farms No.1 mouse assessed as protection against maximal electroshock-induced seizure after 0.25 hrs. Type of data set: functional. Particulars: albino Carworth Farms No.1, ip. The method, boiled down:
(§4)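 Mouse quantification at the time of peak effect, compound given i.p. in 0.5% methylcellulose. Groups of at least eight mice received varied doses until at least two points fell between 100 and 0% response. ED50 (MES, scMET) and TD50 (rotorod) with 95% CI by probit analysis (Finney). PI = TD50/ED50 MES.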

Data set [19] deals with Mus musculus. The data set can be described thus: Anticonvulsant activity in ip dosed albino Carworth Farms No.1 mouse assessed as protection against subcutaneous metrazol-induced seizure after 0.25 hrs. The following applies: albino Carworth Farms No.1, 0.25 h. Type of data set: functional. The method, boiled down: as §4
The subject of data set [20] is Mus musculus. The data set can be described thus: Anticonvulsant activity in ip dosed albino Carworth Farms No.1 mouse assessed as time needs to show peak effect for protection against maximal electroshock-induced seizure. Type of data set: functional.
In data set [21] the test system is Mus musculus. The data set can be described thus: Anticonvulsant activity in ip dosed albino Carworth Farms No.1 mouse assessed as protection against electric-current for 3 secs-induced seizure after 0.25 hrs by 6Hz minimal clonic seizure test. Type of data set: functional. The following applies: albino Carworth Farms No.1, ip.
Data set [22] concerns Mus musculus. The data set can be described thus: Anticonvulsant activity in ip dosed albino Carworth Farms No.1 mouse assessed as time needs to show peak effect for electric-current for 3 secs-induced seizure after 0.25 hrs by 6Hz minimal clonic seizure test. Type of data set: functional.
Data set [23] deals with Rattus norvegicus. The data set can be described thus: Anticonvulsant activity in po dosed albino Sprague-Dawley rat assessed as protection against subcutaneous metrazol-induced seizure after 0.25 hrs. Type of data set: functional. The method, boiled down: (§5)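 Rats dosed orally, compound in 0.5% methylcellulose. MES at 150 mA, 60 Hz, 0.2 s; scMET with pentylenetetrazole 70 mg/kg s.c. plus 30 min observation; rotorod for toxicity.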

Data set [24] can be described thus: Neurotoxicity in po dosed albino Sprague-Dawley rat assessed as motor impairment after 0.25 hrs by rotarod test. It is filed as toxicity, organism-based. The following applies: in vivo. The method, boiled down: as §5
The subject of data set [25] is Rattus norvegicus. In words: Anticonvulsant activity in po dosed albino Sprague-Dawley rat assessed as time needs to show peak effect for protection against maximal electroshock-induced seizure after 0.25 hrs. Type of data set: functional. The method, boiled down:
as §5

A short description of data set [26]: Neurotoxicity in ip dosed albino Carworth Farms No.1 mouse assessed as motor impairment after 0.25 hrs by rotarod test. Particulars: Carworth Farms No.1 (albino), in vivo. Type of data set: toxicity, organism-based. The method, boiled down:
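Mouse quantification at the time of peak effect, compound given i.p. in 0.5% methylcellulose. Groups of at least eight mice received varied doses until at least two points fell between 100 and 0% response. PI = TD50/ED50 MES.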

For data set [27], the system named is Mus musculus. In words: Anticonvulsant activity in albino Carworth Farms No.1 mouse assessed as protection against electric-current for 3 secs-induced seizure at 100 mg/kg, ip after 0.5 hrs by 6Hz minimal clonic seizure test. It is filed as functional. The method, boiled down:
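6 Hz psychomotor seizure test in mice. Compound given i.p. as a suspension in 0.5% methylcellulose. Corneal stimulation at 32 mA, 0.2-ms monopolar rectangular pulses at 6 Hz for 3 s, from a constant-current device. Tests run 0.25–4 h after dosing. A mouse counted as protected if it resumed normal exploratory behaviour within 10 s; scored as protected/tested.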

Molecules are shown by their SMILES. Activity calls are given as the source filed them. The rule behind the calls is not given here.

Turning to `Cl.O=C1[C@H](c2ccccc2)N2CCC[C@H]2C(=O)N1Cc1ccccc1`, the Activity result in data set [1], in data set [2], in [3], in data set [16] and in [17] was “Non-toxic” each time. The result in data set [4], in data set [5], in data set [6], in data set [7], in data set [8] and in data set [9] was inactive. The result in [10], in data set [11], in data set [12], in data set [13] and in data set [15] was inactive. In addition, the result in data set [14] was Active.
Take `CN1C(=O)[C@H](c2ccccc2)N2CCC[C@H]2C1=O.Cl`: the Activity result in data set [1] is “Non-toxic”; in data set [2], “Non-toxic”; in data set [3] it was “Toxic”; in [16], “Non-toxic”; in data set [17] it was “Non-toxic”. The result in data set [4], in [5], in data set [6], in data set [7], in data set [9] and in data set [10] was inactive. In addition, the result in data set [11], in [12], in [13] and in data set [15] was inactive. In addition, the result in data set [8] and in [14] was Active.
For the molecule `COC[C@@H](NC(C)=O)C(=O)NCc1ccccc1` [LACOSAMIDE], the ED50 in data set [18] was 4.46 mg/kg; in data set [19] it was above 25 mg/kg; in [21] it was 9.99 mg/kg; in data set [23] it was above 250 mg/kg. The Time in [20], in [22] and in [25] was 0.5 h in each case. The TD50 at 0.25 h in [24] is above 500 mg/kg.
Turning to `CC[C@@H](C(N)=O)N1CCCC1=O`, the TD50 at 0.25 h in data set [26] is above 500 mg/kg. Further, the Time in data set [22] came out at 1 h.
With `CCC1(c2ccccc2)C(=O)NC(=O)NC1=O` [PHENOBARBITAL], the ED50 in data set [18] is 21.8 mg/kg; in [19], 13.2 mg/kg; in [21], 14.8 mg/kg; in data set [23], 11.6 mg/kg. In addition, the figures for the Time in [20], in data set [22] and in [25] were 1 h, 0.5 h and 5 h, respectively. Moreover, the TD50 at 0.25 h in [24] is 61.1 mg/kg.
Turning to `O=C1CN2CCC[C@H]2C(=O)N1`, the Activity result in [1], in data set [2], in data set [3], in data set [16] and in [17] was “Non-toxic” each time. For the same molecule, the outcome in [4], in data set [5], in data set [6], in [7], in data set [8] and in data set [9] was inactive. In addition, the result in data set [10], in data set [11], in data set [12], in data set [13], in data set [14] and in [15] was inactive.
In the case of `C[C@@H]1C(=O)NC(=O)[C@@H]2CCCN12`, the Activity result in data set [1], in data set [2], in data set [3], in data set [16] and in data set [17] was “Non-toxic” in each case. In addition, the result in data set [4], in data set [5], in data set [6], in data set [7], in data set [8] and in data set [9] was inactive. Besides, the result in [10], in [11], in data set [12], in [13], in data set [14] and in data set [15] was inactive.
On to `O=C1[C@@H]2CCCN2[C@H](c2ccccc2)C(=O)N1Cc1ccccc1`, for which the Activity result in data set [1], in data set [2], in data set [3], in data set [16] and in data set [17] was “Non-toxic” throughout. Besides, the result in data set [4], in data set [5], in data set [6], in [7], in data set [8] and in data set [9] was inactive. Besides, the outcome in [10], in [11], in data set [12], in data set [13], in [14] and in [15] was inactive.
Consider `COC(=O)[C@@H](c1ccccc1)N1CCC[C@H]1C(N)=O`, for which the result in data set [27] was Active. In addition, in [3], the Activity result is recorded as “Toxic”.

By ED50 is commonly meant the midpoint of the dose-response relation. As usually defined, the TD50 is the dose at which the toxic effect under study appears in half of the subjects.

Source of the values: ChEMBL document CHEMBL1909525, “Synthesis and anticonvulsant activity of novel 2,6-diketopiperazine derivatives. Part 1: perhydropyrrole[1,2-a]pyrazines” (Eur J Med Chem, 2011).
